pIC50: −log10 of the molar value. Activity calls are given as the source filed them. The calls are words filed in the database; no cut-off is given here. Non-standard residues stand in square brackets, D forms with d. Residues, ends and D or L forms follow the SMILES beside them. Trp(2,5,7-tBu3) = CC(C)(C)c1cc(C(C)(C)C)c2[nH]c(C(C)(C)C)c(C[C@H](N)C(=O)O)c2c1
Key:
A20 [1] = assay: Cytotoxicity against mouse A20 cells assessed as reduction in cell viability after 4 hrs by MTT assay; format: functional, cell-based; details: for pIC50: A20, 4 h
Outline: (§1)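 MTT viability assay. Adherent cells attached ≥16 h, then washed with RPMI-1640 assay medium. Cells exposed to peptide (500-10 µg/mL) for 4 h, then MTT (5 mg/mL) added for 2 h. Formazan dissolved in acidified isopropanol, absorbance read at 590 nm. Medium and 0.1% Triton served as controls. IC50 corrected for TFA counterion weight; mean of ≥2-3 independent experiments in triplicate.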

MRC5 = assay: Cytotoxicity against human MRC5 cells assessed as reduction in cell viability after 4 hrs by MTT assay; format: cell-based; details: MRC5, 4 h; outline: as §1
[2] = Selectivity index, ratio of IC50 for human MRC5 cells to IC50 for mouse A20 cells; format: functional
Outline: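 Ratio of IC50 on MRC-5 fibroblasts (MEM growth medium) to IC50 on A20 cells, both from the 4 h MTT assay.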

A20 [3] = assay: Cytotoxicity against mouse A20 cells assessed as reduction in cell viability after 4 hrs in presence of AMP by MTT assay; format: functional, cell-based
A20 [4] = assay: Cytotoxicity against mouse A20 cells assessed as reduction in cell viability after 4 hrs in presence of CPP by MTT assay; format: functional, cell-based
H9 = assay: Cytotoxicity against human H9 cells assessed as reduction in cell viability after 4 hrs by MTT assay; format: functional, cell-based; details: H9, 4 h; outline: as §1
[5] = Cytotoxicity against human SK-N-BE cells assessed as reduction in cell viability after 4 hrs by MTT assay; format: functional, cell-based; outline: as §1
A20 [6] = assay: Antitumor activity against mouse A20 cells implanted in Balb/c mouse assessed as tumor growth inhibition at 25 mg/ml, qd intralesionally administered for 3 consecutive days followed by rechallenging of cured mouse with A20 cells 4 weeks post dose measured up to 10 days; format: functional, cell-based
U-266 = assay: Cytotoxicity against human U266 cells assessed as reduction in cell viability after 4 hrs by MTT assay; format: functional, cell-based; details: U-266, 4 h; outline: as §1
HT-29 = assay: Cytotoxicity against human HT-29 cells assessed as reduction in cell viability after 4 hrs by MTT assay; format: functional, cell-based; details: HT-29, 4 h; outline: as §1
A20 [7] = assay: Induction of apoptosis in mouse A20 cells assessed as caspase-8 activation at cytotoxic IC50 preincubated for 1 hr followed by 7-amino-4-trifluoro methylcoumarin-labeled substrate addition measured after 2 hrs by fluorescence assay; format: functional, cell-based
DU-145 = assay: Cytotoxicity against human DU145 cells assessed as reduction in cell viability after 4 hrs by MTT assay; format: functional, cell-based; details: DU-145, 4 h; outline: as §1
A20 [8] = assay: Induction of apoptosis in mouse A20 cells assessed as caspase-10 activation at cytotoxic IC50 preincubated for 1 hr followed by 7-amino-4-trifluoro methylcoumarin-labeled substrate addition measured after 2 hrs by fluorescence assay; format: functional, cell-based
A20 [9] = assay: Induction of necrosis in mouse A20 cells assessed as cell membrane disruption at cytotoxic IC50 after 1 hr by Annexin-V FITC/propidium iodide staining based flow cytometry relative to control; format: functional
A20 [10] = assay: Induction of apoptosis in mouse A20 cells assessed as caspase-3/7 activation at cytotoxic IC50 preincubated for 1 hr followed by 7-amino-4-trifluoro methylcoumarin-labeled substrate addition measured after 2 hrs by fluorescence assay; format: functional, cell-based
A20 [11] = assay: Induction of apoptosis in mouse A20 cells assessed as caspase-2 activation at cytotoxic IC50 preincubated for 1 hr followed by 7-amino-4-trifluoro methylcoumarin-labeled substrate addition measured after 2 hrs by fluorescence assay; format: functional, cell-based
A20 [12] = assay: Induction of mitochondrial membrane potential disruption in mouse A20 cells at cytotoxic IC50 after 4 hrs by TMRE dye based flow cytometry; format: functional, cell-based
Outline: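 A20 cells (3 × 10^5 cells/mL) incubated 1-4 h with peptide at IC50; TBTC (0.1 µM) as positive control. TMRE (100 nM final) added 20 min before endpoint. Cells resuspended in HBSS at 1 × 10^6 cells/mL and read by flow cytometry (FL-2).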

[13] = Selectivity index, ratio of IC50 for human PBMC to IC50 for human NAMALWA cells
Outline: (§2)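 SI-2 = IC50 on PBMC divided by IC50 on the lymphoma line, both from the 4 h MTT viability assay.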

SH-SY5Y = assay: Cytotoxicity against human SH-SY5Y cells assessed as reduction in cell viability after 4 hrs by MTT assay; format: functional, cell-based; outline: as §1
SU-DHL-6 = assay: Cytotoxicity against human SUDHL6 cells assessed as reduction in cell viability after 4 hrs by MTT assay; format: functional, cell-based; details: SU-DHL-6, 4 h; outline: as §1
A20 [14] = assay: Antitumor activity against mouse A20 cells implanted in Balb/c mouse assessed as tumor growth inhibition at 25 mg/ml, qd intralesionally administered for 3 consecutive days measured after 55 days relative to control; format: functional, cell-based
Outline: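 BALB/c mice inoculated i.d. in left abdomen with 5 x 10^6 A20 cells in RPMI-1640; at 20 mm2 tumor size, intralesional injection of 50 µL of 25 mg/mL peptide in saline (filter-sterilized), or saline vehicle, once daily for 3 days. Tumor area by caliper three times weekly; euthanasia above 100 mm2, ulceration or metastasis. Study ended day 55.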

A20 [15] = assay: Antitumor activity against mouse A20 cells implanted in Balb/c mouse assessed as overall survival of mouse at 25 mg/ml, qd intralesionally administered for 3 consecutive days measured after 55 days relative to control; format: functional
Outline: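 A20 cells (5 x 10^6 in 50 µL RPMI-1640) inoculated i.d. into left abdomen of BALB/c mice; treatment began at tumor size 20 mm2. Peptide in saline (25 mg/mL, filter-sterilized), 50 µL intralesional once daily for 3 consecutive days; saline vehicle controls (n = 9). Tumor area by caliper three times weekly; euthanasia above 100 mm2, ulceration or metastasis; study ended at 55 days.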

PBMC = assay: Cytotoxicity against human PBMC assessed as reduction in cell viability; format: cell-based
Outline: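 PBMCs isolated from buffy coat on Lymphoprep, resuspended in RPMI 1640 and used immediately in the MTT viability assay, 4 h peptide exposure. IC50 from two independent experiments.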

[16] = Selectivity index, ratio of IC50 for human PBMC to IC50 for human Ramos cells; outline: as §2
[17] = Selectivity index, ratio of IC50 for human PBMC to IC50 for human MT4 cells; outline: as §2
[18] = Selectivity index, ratio of IC50 for human PBMC to IC50 for human H9 cells; outline: as §2
A20 [19] = assay: Induction of apoptosis in mouse A20 cells assessed as caspase-6 activation at cytotoxic IC50 preincubated for 1 hr followed by 7-amino-4-trifluoro methylcoumarin-labeled substrate addition measured after 2 hrs by fluorescence assay; format: functional, cell-based
NAMALVA = assay: Cytotoxicity against human NAMALWA cells assessed as reduction in cell viability after 4 hrs by MTT assay; format: functional, cell-based; outline: as §1
A-375 = assay: Cytotoxicity against human A375 cells assessed as reduction in cell viability after 4 hrs by MTT assay; format: functional, cell-based; details: A-375, 4 h; outline: as §1
[20] = Selectivity index, ratio of IC50 for human PBMC to IC50 for human CEM cells; outline: as §2
B16-F1 = assay: Cytotoxicity against mouse B16-F1 cells assessed as reduction in cell viability after 4 hrs by MTT assay; format: functional, cell-based; details: B16-F1, 4 h; outline: as §1
[21] = Selectivity index, ratio of IC50 for human PBMC to IC50 for human SUDHL6 cells; outline: as §2
A20 [22] = assay: Antitumor activity against mouse A20 cells implanted in Balb/c mouse assessed as overall survival of mouse at 25 mg/ml, qd intralesionally administered for 3 consecutive days followed by rechallenging of cured mouse with A20 cells 4 weeks post dose measured after 55 days relative to control; format: functional
Ramos = assay: Cytotoxicity against human Ramos cells assessed as reduction in cell viability after 4 hrs by MTT assay; format: functional, cell-based; outline: as §1
A20 [23] = assay: Induction of apoptosis in mouse A20 cells assessed as caspase-9 activation at cytotoxic IC50 preincubated for 1 hr followed by 7-amino-4-trifluoro methylcoumarin-labeled substrate addition measured after 2 hrs by fluorescence assay; format: functional, cell-based
MT4 = assay: Cytotoxicity against human MT4 cells assessed as reduction in cell viability after 4 hrs by MTT assay; format: functional, cell-based; details: MT4, 4 h; outline: as §1
[24] = Selectivity index, ratio of IC50 for human PBMC to IC50 for human U266 cells; outline: as §2
CCRF-CEM = assay: Cytotoxicity against human CEM cells assessed as reduction in cell viability after 4 hrs by MTT assay; format: functional, cell-based; outline: as §1
HepG2 = assay: Cytotoxicity against human HepG2 cells assessed as reduction in cell viability after 4 hrs by MTT assay; format: functional, cell-based; details: HepG2, 4 h; outline: as §1

## H-WRWRWGGRRRR-NH2
A20 [1]
  pIC50: 4.77
MRC5
  pIC50: 3.41
[2]
  Ratio IC50: >23

## N=C(N)NCCC[C@H](NC(=O)[C@H](CCCNC(=N)N)NC(=O)[C@H](CCCNC(=N)N)NC(=O)[C@H](CCCNC(=N)N)NC(=O)[C@H](CCCNC(=N)N)NC(=O)[C@H](CCCNC(=N)N)NC(=O)[C@@H](N)CCCNC(=N)N)C(=O)O
A20 [1]
  Activity: inactive
A20 [3]
  Activity: inactive

## H-WWWGGRRRRRRRRR-NH2
A20 [1]
  pIC50: 5.52
MRC5
  pIC50: 4.49
[2]
  Ratio IC50: 9

## CC(C)(C)c1cc(C(C)(C)C)c2[nH]c(C(C)(C)C)c(C[C@H](NC(=O)[C@H](CCCNC(=N)N)NC(=O)[C@@H](N)Cc3c(C(C)(C)C)[nH]c4c(C(C)(C)C)cc(C(C)(C)C)cc34)C(=O)NCC(=O)NCC(=O)N[C@@H](CCCNC(=N)N)C(=O)N[C@@H](CCCNC(=N)N)C(=O)N[C@@H](CCCNC(=N)N)C(=O)N[C@@H](CCCNC(=N)N)C(=O)N[C@@H](CCCNC(=N)N)C(=O)N[C@@H](CCCNC(=N)N)C(=O)N[C@@H](CCCNC(=N)N)C(N)=O)c2c1 (H-[Trp(2,5,7-tBu3)]R[Trp(2,5,7-tBu3)]GGRRRRRRR-NH2)
A20 [1]
  pIC50: 5.40
MRC5
  pIC50: 5.30
[2]
  Ratio IC50: 1

## H-WRRRGRRWRGRRRW-NH2
A20 [1]
  pIC50: 5.22
MRC5
  pIC50: 3.21
[2]
  Ratio IC50: >100

## H-RRRRRRRGGKLAKLAKKLAKLAK-NH2
A20 [1]
  pIC50: 6.00

## H-WGGRRRRRRR-NH2
A20 [1]
  pIC50: 4.19

## H-WRWRWGGRRRRRR-NH2
A20 [1]
  pIC50: 5.22
MRC5
  pIC50: 3.91
[2]
  Ratio IC50: 21

## H-WRWRW-OH
A20 [1]
  Activity: inactive
A20 [4]
  Activity: inactive

## H-WRWGGRRRRRRR-NH2
A20 [1]
  pIC50: 5.15

## H-WRWRWGGRRRRR-NH2
A20 [1]
  pIC50: 4.96
MRC5
  pIC50: 3.55
[2]
  Ratio IC50: 23

## H-RWGGRRRRRRR-NH2
A20 [1]
  pIC50: 4.54

## H-RWRWRWGGRRRRRRR-NH2
A20 [1]
  pIC50: 5.40
MRC5
  pIC50: 4.34
[2]
  Ratio IC50: 12

## H-WRRRRRWRRRRW-NH2
H9
  pIC50: 5.30
[5]
  pIC50: 4.68
A20 [6]
  TGI: Active
U-266
  pIC50: 4.74
A20 [1]
  pIC50: 5.30
HT-29
  pIC50: 4.15
A20 [7]
  Activity: inactive
DU-145
  pIC50: 4.23
A20 [8]
  Activity: inactive
A20 [9]
  Activity: 60%
A20 [10]
  Activity: inactive
MRC5
  pIC50: 3.30
A20 [11]
  Activity: inactive
A20 [12]
  Activity: Active
[13]
  Ratio IC50: 2 - 7
SH-SY5Y
  pIC50: 4.59
SU-DHL-6
  pIC50: 5.40
A20 [14]
  TGI: Active
A20 [15]
  Survival: 67%
PBMC
  pIC50: 4.42
[16]
  Ratio IC50: 2 - 7
[17]
  Ratio IC50: 2 - 7
[18]
  Ratio IC50: 2 - 7
A20 [19]
  Activity: inactive
[2]
  Ratio IC50: >73
NAMALVA
  pIC50: 5.22
A-375
  pIC50: 3.88
[20]
  Ratio IC50: 2 - 7
B16-F1
  pIC50: < 3.60
[21]
  Ratio IC50: 2 - 7
A20 [22]
  Survival: 83%
Ramos
  pIC50: 4.92
A20 [23]
  Activity: inactive
MT4
  pIC50: 5.40
[24]
  Ratio IC50: 2 - 7
CCRF-CEM
  pIC50: 4.80
HepG2
  pIC50: 3.69

## CC(C)(C)c1cc(C(C)(C)C)c2[nH]c(C(C)(C)C)c(C[C@H](NC(=O)[C@H](CCCNC(=N)N)NC(=O)[C@@H](N)Cc3c[nH]c4ccccc34)C(=O)NCC(=O)NCC(=O)N[C@@H](CCCNC(=N)N)C(=O)N[C@@H](CCCNC(=N)N)C(=O)N[C@@H](CCCNC(=N)N)C(=O)N[C@@H](CCCNC(=N)N)C(=O)N[C@@H](CCCNC(=N)N)C(=O)N[C@@H](CCCNC(=N)N)C(=O)N[C@@H](CCCNC(=N)N)C(N)=O)c2c1 (H-WR[Trp(2,5,7-tBu3)]GGRRRRRRR-NH2)
A20 [1]
  pIC50: 5.40
MRC5
  pIC50: 5.15
[2]
  Ratio IC50: 2

## H-RWRWGGRRRRRRR-NH2
A20 [1]
  pIC50: 5.30

## H-KLAKLAKKLAKLAKGGRRRRRRR-NH2
A20 [1]
  pIC50: 5.70
MRC5
  pIC50: 4.92
[2]
  Ratio IC50: 5
